Measurements: ChEMBL document CHEMBL5649170, “Sustained microglial depletion with CSF1R inhibitor impairs parenchymal plaque development in an Alzheimer's disease model” (Nat Commun, 2019)
Calls of active or inactive are those of the source. The calls are words filed in the database; no cut-off is given here.

Experiments:
[1] = Drug concentration in wildtype mouse plasma at 600 ppm administered as rodent chow starting from 1.5 months and measured after 5 months; type: ADME, cell-free; conditions: route po, time 3.5 months
Outline: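 WT or 5xFAD mice were fed PLX3397 in AIN-76A chow at 600 ppm or 75 ppm from 1.5 to 5 months of age. Terminal brain and plasma drug concentrations were determined at study end.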

[2] = target: Homeodomain-interacting protein kinase 4 (Homo sapiens, UniProt Q8NE63); assay: Inhibition of HIPK4 (unknown origin)
Sequence of Homeodomain-interacting protein kinase 4 (Q8NE63 whole entry): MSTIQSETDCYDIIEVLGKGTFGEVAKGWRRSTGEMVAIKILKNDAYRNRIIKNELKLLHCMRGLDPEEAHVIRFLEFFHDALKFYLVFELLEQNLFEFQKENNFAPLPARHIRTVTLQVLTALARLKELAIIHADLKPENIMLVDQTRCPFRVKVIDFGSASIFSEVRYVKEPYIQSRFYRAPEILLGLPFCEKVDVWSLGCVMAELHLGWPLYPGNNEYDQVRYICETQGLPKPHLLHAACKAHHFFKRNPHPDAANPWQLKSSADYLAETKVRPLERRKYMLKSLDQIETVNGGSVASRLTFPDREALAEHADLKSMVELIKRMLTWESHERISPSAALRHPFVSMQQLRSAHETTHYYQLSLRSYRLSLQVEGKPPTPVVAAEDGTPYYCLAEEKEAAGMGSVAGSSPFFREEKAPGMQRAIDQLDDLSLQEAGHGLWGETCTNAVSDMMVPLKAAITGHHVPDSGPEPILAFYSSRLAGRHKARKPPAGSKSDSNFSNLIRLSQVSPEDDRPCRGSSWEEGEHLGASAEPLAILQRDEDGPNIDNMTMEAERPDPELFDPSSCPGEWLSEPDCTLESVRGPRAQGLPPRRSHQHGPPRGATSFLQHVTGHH

[3] = target: Dual specificity tyrosine-phosphorylation-regulated kinase 4 (Homo sapiens, UniProt Q9NR20); assay: Inhibition of DYRK4 (unknown origin)
Sequence of Dual specificity tyrosine-phosphorylation-regulated kinase 4 (Q9NR20 whole entry): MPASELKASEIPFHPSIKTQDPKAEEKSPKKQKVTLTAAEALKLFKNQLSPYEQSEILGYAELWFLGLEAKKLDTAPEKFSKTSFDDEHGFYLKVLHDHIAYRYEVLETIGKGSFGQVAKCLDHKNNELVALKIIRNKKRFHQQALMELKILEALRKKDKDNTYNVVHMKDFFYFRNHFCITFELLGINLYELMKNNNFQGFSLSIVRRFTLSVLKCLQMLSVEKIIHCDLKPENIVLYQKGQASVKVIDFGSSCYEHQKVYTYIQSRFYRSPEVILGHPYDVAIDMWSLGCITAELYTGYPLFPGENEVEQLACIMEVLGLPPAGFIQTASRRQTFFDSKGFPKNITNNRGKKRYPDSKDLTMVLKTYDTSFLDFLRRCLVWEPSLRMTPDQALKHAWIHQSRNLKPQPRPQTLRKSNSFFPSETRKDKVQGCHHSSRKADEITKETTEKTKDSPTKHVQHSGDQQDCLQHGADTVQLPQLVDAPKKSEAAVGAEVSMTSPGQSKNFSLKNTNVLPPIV

[4] = Toxicity in wildtype mouse assessed as number of platform entry at 1200 ppm administered as rodent chow for 10 to 24 weeks by Morris water maze test (reference value: 0 to 5); conditions: in vivo, po, time 10-24 weeks
[5] = target: Calcium/calmodulin-dependent protein kinase type II subunit delta (Homo sapiens, UniProt Q13557); assay: Inhibition of CAMK2D (unknown origin)
Sequence of Calcium/calmodulin-dependent protein kinase type II subunit delta (Q13557 whole entry): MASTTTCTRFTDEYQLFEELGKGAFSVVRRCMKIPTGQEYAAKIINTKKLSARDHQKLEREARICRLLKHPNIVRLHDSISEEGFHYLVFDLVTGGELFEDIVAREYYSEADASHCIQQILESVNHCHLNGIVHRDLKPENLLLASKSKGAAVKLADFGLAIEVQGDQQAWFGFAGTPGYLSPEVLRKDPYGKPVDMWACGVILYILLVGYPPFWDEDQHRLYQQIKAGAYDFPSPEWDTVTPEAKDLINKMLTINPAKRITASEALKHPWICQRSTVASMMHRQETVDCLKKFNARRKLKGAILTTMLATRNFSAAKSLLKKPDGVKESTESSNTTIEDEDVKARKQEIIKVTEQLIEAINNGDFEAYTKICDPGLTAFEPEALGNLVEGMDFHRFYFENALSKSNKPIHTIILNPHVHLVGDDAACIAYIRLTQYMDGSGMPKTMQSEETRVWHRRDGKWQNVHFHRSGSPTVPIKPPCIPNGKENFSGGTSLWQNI

[6] = Effect on Ctsd gene expression in wild type mouse hippocampus at 1200 ppm administered as rodent chow starting from 1.5 months and measured after 7 months by RNA-Seq analysis (reference value: 111.753 to 176.402 RPKM); type: functional; conditions: route po, time 5.5 months, 4015 h
[7] = target: Inhibitor of nuclear factor kappa-B kinase subunit epsilon (Homo sapiens, UniProt Q14164); assay: Inhibition of IKBKE (unknown origin)
Sequence of Inhibitor of nuclear factor kappa-B kinase subunit epsilon (Q14164 whole entry): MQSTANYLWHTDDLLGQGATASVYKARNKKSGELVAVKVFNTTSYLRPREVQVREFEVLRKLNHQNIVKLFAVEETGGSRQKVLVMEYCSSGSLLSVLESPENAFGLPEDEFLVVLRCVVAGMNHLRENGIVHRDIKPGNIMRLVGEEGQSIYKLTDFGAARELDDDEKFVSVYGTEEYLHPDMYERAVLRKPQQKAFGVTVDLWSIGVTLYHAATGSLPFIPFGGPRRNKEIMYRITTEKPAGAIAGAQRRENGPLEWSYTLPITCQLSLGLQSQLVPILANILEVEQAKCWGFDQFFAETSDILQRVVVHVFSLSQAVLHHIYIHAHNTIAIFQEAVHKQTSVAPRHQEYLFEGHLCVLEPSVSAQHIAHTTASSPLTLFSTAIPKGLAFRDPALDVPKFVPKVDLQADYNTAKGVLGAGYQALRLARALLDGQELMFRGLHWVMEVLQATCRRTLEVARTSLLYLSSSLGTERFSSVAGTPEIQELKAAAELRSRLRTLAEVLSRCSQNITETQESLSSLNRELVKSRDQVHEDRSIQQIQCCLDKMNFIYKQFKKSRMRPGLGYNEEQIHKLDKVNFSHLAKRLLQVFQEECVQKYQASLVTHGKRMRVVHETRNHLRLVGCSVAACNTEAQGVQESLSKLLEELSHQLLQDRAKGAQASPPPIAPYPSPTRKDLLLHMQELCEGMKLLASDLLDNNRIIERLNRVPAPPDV

Mus musculus [8] = assay: Antialzheimer activity in 5XFAD mouse assessed as amyloidbeta42 level in detergent soluble cortex fraction measured per microgram protein at 1200 ppm administered as rodent chow starting from 1.5 months and measured after 7 months by ELISA (reference value: 0 to 0.239 pg); type: functional; conditions: route po, time 5.5 months, 4015 h
Outline: (§1)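 PLX5622 at 1200 ppm in chow given to 5xFAD mice from 1.5 months to 4 or 7 months of age; cortex and thalamus homogenized in TPER (detergent-soluble), pellets re-homogenized in 70% formic acid and spun 100,000 g, 1 h, 4 °C (insoluble); protein by Bradford/Lowry; Aβ species measured by Meso Scale electrochemiluminescence immunoassay, normalized to protein; n = 7–8 per group at 7 months.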

Mus musculus [9] = assay: Antialzheimer activity in 5XFAD mouse assessed as proportion of time spent freezing at 1200 ppm administered as rodent chow for 10 to 24 weeks by […] (reference value: 0.00 to 0.43); type: functional; conditions: route po, time 10-24 weeks
[10] = target: RAC-beta serine/threonine-protein kinase (Homo sapiens, UniProt P31751); assay: Inhibition of AKT2 (unknown origin)
Sequence of RAC-beta serine/threonine-protein kinase (P31751 whole entry): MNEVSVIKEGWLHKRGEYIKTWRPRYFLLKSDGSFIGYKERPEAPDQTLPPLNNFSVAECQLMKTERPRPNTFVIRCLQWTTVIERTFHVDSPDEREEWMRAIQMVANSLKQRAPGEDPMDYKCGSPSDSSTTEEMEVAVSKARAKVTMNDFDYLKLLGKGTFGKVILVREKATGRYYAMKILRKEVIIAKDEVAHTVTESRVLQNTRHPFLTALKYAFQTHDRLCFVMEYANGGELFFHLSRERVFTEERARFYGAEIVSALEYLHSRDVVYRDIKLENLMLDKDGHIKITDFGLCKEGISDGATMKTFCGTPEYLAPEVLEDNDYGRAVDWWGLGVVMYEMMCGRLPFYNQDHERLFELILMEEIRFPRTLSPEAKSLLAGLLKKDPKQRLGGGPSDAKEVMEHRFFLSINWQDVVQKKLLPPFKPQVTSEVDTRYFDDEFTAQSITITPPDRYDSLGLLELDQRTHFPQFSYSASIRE

Mus musculus [11] = assay: Effect on circulating leukocytes in wildtype mouse assessed as percentage of CD45+/PI- cells expressing CD11c at 1200 ppm administered as rodent chow for 10 to 24 weeks (reference value: 34.7 to 54.3 %); type: functional; conditions: route po, time 10-24 weeks
Mus musculus [12] = assay: Prevention of Grn gene upregulation in 5XFAD mouse hippocampus at 1200 ppm administered as rodent chow starting from 1.5 months and measured after 7 months by Nanostring analysis; type: functional, tissue-based; conditions: route po, time 5.5 months
[13] = Effect on Cx3cr1 gene expression in 5XFAD mouse hippocampus at 1200 ppm administered as rodent chow starting from 1.5 months and measured after 7 months by RNA-Seq analysis (reference value: 17.752 to 23.676 RPKM); type: functional; conditions: route po, time 5.5 months, 4015 h
Mus musculus [14] = assay: Effect on APP processing pathway in wildtype mouse assessed as C-terminal PS1 protein signal intensity in cortex at 1200 ppm administered as rodent starting from 1.5 months and measured after 7 months (reference value: 5.248 to 133.048 %); type: functional; conditions: route po, time 5.5 months, 4015 h
Mus musculus [15] = assay: Antialzheimer activity in 5XFAD mouse assessed as amyloidbeta42 level in detergent soluble cortex fraction measured per microgram protein at 1200 ppm administered as rodent chow starting from 1.5 months and measured after 4 months by ELISA (reference value: 0 to 0.063 pg); type: functional; conditions: route po, time 2.5 months, 1825 h; outline: as §1
[16] = Effect on Csf1r RPKM gene expression in 5XFAD mouse cortex at 1200 ppm administered as rodent chow starting from 1.5 months and measured after 7 months by RNA-Seq analysis (reference value: 26.750 to 37.128 RPKM); type: functional; conditions: route po, time 5.5 months, 4015 h
[17] = Effect on Clec7a gene expression in wild type mouse hippocampus at 1200 ppm administered as rodent chow starting from 1.5 months and measured after 7 months by RNA-Seq analysis (reference value: 0.034 to 0.503 RPKM); type: functional; conditions: route po, time 5.5 months, 4015 h
Outline: (§2)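 WT and 5xFAD mice were treated with 1200 ppm PLX5622 chow or control chow from 1.5 to 7 months of age. Brains were microdissected into cortex, hippocampus and thalamus, and RNA was extracted from tissue powder. Whole-transcriptome RNA-Seq libraries were sequenced, with n = 4 per group per region (48 samples).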

[18] = target: Tyrosine-protein kinase Lyn (Homo sapiens, UniProt P07948); assay: Inhibition of LYN_B (unknown origin)
Sequence of Tyrosine-protein kinase Lyn (P07948 whole entry): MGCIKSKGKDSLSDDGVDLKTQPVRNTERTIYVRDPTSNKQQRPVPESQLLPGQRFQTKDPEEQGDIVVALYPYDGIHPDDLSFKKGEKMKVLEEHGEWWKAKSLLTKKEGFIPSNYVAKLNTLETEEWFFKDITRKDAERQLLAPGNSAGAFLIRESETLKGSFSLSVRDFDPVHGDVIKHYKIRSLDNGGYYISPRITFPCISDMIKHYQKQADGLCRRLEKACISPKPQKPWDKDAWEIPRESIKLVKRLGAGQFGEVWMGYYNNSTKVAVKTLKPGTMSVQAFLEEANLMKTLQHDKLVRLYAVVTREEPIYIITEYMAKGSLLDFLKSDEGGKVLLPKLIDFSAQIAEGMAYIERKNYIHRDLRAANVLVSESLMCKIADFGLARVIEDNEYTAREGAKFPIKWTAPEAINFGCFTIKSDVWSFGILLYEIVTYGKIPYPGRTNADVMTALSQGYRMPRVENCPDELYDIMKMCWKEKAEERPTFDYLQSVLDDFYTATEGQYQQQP

[19] = target: Phosphatidylinositol 3-kinase catalytic subunit type 3 (Homo sapiens, UniProt Q8NEB9); assay: Inhibition of PIK3C3 (unknown origin)
Sequence of Phosphatidylinositol 3-kinase catalytic subunit type 3 (Q8NEB9 whole entry): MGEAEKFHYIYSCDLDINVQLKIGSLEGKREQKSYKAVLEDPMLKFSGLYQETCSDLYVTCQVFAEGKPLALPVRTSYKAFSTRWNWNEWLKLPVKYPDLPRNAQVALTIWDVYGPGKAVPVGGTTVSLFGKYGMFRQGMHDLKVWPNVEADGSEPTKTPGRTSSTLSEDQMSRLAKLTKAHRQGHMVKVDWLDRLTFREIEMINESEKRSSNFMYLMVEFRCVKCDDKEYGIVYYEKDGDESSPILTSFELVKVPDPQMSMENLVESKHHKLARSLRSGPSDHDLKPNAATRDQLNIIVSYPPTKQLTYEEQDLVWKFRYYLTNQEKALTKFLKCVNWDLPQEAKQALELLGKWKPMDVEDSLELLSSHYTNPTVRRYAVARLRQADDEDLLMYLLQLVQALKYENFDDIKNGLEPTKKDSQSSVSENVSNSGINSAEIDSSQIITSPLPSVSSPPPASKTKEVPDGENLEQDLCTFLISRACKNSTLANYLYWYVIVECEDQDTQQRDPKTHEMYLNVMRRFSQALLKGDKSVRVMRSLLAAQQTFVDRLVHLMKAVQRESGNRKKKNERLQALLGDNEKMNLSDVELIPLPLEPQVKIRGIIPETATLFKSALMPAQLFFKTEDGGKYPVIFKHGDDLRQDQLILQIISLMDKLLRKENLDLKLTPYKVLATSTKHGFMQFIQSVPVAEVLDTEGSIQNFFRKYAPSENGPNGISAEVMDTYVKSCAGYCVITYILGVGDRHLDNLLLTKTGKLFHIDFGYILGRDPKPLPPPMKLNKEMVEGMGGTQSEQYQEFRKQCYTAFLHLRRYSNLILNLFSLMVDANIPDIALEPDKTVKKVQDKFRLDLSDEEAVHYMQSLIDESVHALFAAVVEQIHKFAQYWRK

[20] = Oral bioavailability in dog at 45 mg/kg administered as single via gavage; type: ADME, organism-based, Canis lupus familiaris; conditions: in vivo
[21] = Effect on Chrm3 gene expression in wildtype mouse hippocampus assessed as percent change in Reads Per kilo base per Million mapped reads at 1200 ppm administered as rodent chow starting from 1.5 months and measured after 7 months by RNA-Seq analysis (reference value: 85.337 to 114.189 %); type: functional; conditions: route po, time 5.5 months, 4015 h; outline: as §2
[22] = Effect on Rnf217 gene expression in wildtype mouse hippocampus assessed as percent change in Reads Per kilo base per Million mapped reads at 1200 ppm administered as rodent chow starting from 1.5 months and measured after 7 months by RNA-Seq analysis (reference value: 92.169 to 103.245 %); type: functional; conditions: route po, time 5.5 months, 4015 h
[23] = target: Serine/threonine-protein kinase PAK 4 (Homo sapiens, UniProt O96013); assay: Inhibition of PAK4 (unknown origin)
Sequence of Serine/threonine-protein kinase PAK 4 (O96013 whole entry): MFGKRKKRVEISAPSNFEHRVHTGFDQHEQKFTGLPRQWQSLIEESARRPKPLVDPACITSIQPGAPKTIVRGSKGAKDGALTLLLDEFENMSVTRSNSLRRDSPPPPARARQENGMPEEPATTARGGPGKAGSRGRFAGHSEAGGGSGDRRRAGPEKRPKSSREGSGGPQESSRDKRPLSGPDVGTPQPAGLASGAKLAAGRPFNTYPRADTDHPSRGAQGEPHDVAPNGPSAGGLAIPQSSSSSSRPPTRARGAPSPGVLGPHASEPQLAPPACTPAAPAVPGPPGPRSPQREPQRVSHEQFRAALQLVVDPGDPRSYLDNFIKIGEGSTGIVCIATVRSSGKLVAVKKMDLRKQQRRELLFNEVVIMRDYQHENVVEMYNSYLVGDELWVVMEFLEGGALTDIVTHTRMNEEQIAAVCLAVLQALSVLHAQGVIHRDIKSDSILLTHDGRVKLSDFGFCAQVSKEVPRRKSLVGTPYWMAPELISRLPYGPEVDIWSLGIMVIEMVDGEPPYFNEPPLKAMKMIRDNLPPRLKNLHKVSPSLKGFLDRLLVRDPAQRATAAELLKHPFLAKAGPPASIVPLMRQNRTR

Mus musculus [24] = assay: Antialzheimer activity in 5XFAD mouse assessed as number of Thio-S positive plaques per FOV in thalamus at 1200 ppm administered as rodent chow starting from 1.5 months and measured after 7 months by Thio-S staining based confocal microscopic analysis (reference value: 97 to 282); type: functional; conditions: route po, time 5.5 months, 4015 h

FC(F)(F)c1ccc(CNc2ccc(Cc3c[nH]c4ncc(Cl)cc34)cn2)cn1 [PEXIDARTINIB]
concentration at 2555 h [1]: 139 µM

COc1ncc(F)cc1CNc1ccc(Cc2c[nH]c3ncc(C)cc23)c(F)n1 [PLX-5622]
IC50 [2]: > 1 µM
IC50 [3]: > 1 µM
Activity [4]: 1
IC50 [5]: > 1 µM
Activity [6]: 89.626 RPKM
IC50 [7]: > 1 µM
Activity (Mus musculus [8]): 0 pg
Activity (Mus musculus [9]): 0.07
IC50 [10]: > 1 µM
Activity (Mus musculus [11]): 31.4%
Activity (Mus musculus [12]): Active
Activity [13]: 1.607 RPKM
Activity (Mus musculus [14]): 15.313%
Activity (Mus musculus [15]): 0.006 pg
Activity [16]: 0.984 RPKM
Activity [17]: 0.04 RPKM
IC50 [18]: > 1 µM
IC50 [19]: > 1 µM
bioavailability [20]: 34%
Activity [21]: 79.458%
Activity [22]: 69.868%
IC50 [23]: > 1 µM
Activity (Mus musculus [24]): 45
